Assay outcomes as filed in PubChem.
In the library only some 1.7% were active in any assay of this set; here they are far more common.
AI-2 QS mod = modulates the Vibrio harveyi AI-2 quorum sensing system. Vibrio harveyi JMH597 AI-2 luminescence/OD600 ratio, 9 h; hits give low values; strain lacks LuxN and CqsS sensors; 0 = neutral-control median. activity change, % at 7.5 µM. hit rate 0.4% among 300,000; in the data active = activity change below about -75%, passing the limit was not always enough; inconclusive = no clear call, values can overlap the other calls;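 note: luminescence divided by OD600 gain over 9 h not by final OD600 alone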
Rce1 inh = inhibitors of yeast Ras-converting enzyme. yeast membranes, quenched prenylated peptide cleavage fluorescence. calls only. hit rate 0.27% among 290,000;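 active = fall in fluorescence gain of 50% or more versus controls, with final raw signal at or below 3038400; inconclusive = same 50% fall but final raw signal above 3038400; inactive = fall in fluorescence gain under 50%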
Target sequence (Q03530 whole entry, looked up): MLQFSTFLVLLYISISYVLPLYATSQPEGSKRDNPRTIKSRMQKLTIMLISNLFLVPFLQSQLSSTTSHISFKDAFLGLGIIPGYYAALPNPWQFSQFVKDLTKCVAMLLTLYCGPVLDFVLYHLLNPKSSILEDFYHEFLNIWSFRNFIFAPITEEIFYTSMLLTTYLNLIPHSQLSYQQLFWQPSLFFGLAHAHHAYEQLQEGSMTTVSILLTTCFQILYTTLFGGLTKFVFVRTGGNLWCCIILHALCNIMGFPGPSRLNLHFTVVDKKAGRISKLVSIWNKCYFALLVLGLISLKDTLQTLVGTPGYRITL
CAL PDZ FP-1 = human CAL PDZ-peptide interaction inhibition; Q9HD26; purified CAL PDZ, TMR-peptide fluorescence polarization, 1 h; inhibition, % at 20 µM; hit rate 0.02% among 330,000; AID 504414;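 active = highest replicate inhibition of at least 40%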
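Test system: purified CerCALP PDZ construct; Compound dosing: one concentration, 20 µM compound; Also added: TMR-labelled reporter peptide T*-PRC34 bound in PDZ groove; Read-out: inhibition from polarization loss; Controls: unlabelled peptide and DMSO controls; Signal: FP readout, S and P plane fluorescence; Incubation: 1 h at RT.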
CAL PDZ FP-2 = inhibitors of human CAL PDZ peptide binding; AID 602252; inhibition, % at 24.9 µM; purified CAL PDZ, TMR-peptide fluorescence polarization, 1 h; hit rate 0.92% among 300,000; Q9HD26;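 active = mean inhibition of at least 30% with at least half of replicates also reaching 30%; inconclusive = no clear call, values can overlap the other calls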
ARNT-TACC3 inh = disruptors of human ARNT/TACC3 interaction. Q9Y6A5. AlphaScreen His-ARNT PAS-B/GST-TACC3 binding, luminescence; TACC3 fragment carries E629A point mutation. inhibition, % at 9.99 µM. hit rate 0.66% among 390,000. AID 623870;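 active = mean inhibition of replicates at least 50% and at least half of replicates each reaching 50%; inconclusive = half or more replicates reach 50% but mean below 50%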
JMH597 growth = retest Vibrio harveyi JMH597 growth inhibition | hit rate 1% among 750 | AID 2726 | shares compounds with AI-2 QS mod | growth inhibition, % at 7.5 µM | OD600 absorbance, 9 h; lacks LuxN and CqsS sensors;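 active = every replicate shows growth inhibition above 50%; inconclusive = at least half, but not all, replicates pass that cutoff; inactive = fewer than half of replicates pass it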
BB721 const-QS lum = retest counter-screen: luminescence loss in constitutive-on quorum sensing strain BB721; shares compounds with AI-2 QS mod; hit rate 95% among 750; Vibrio harveyi BB721 luminescence, 9 h; AID 2727; inhibition, % at 7.5 µM;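 active = inhibition above about 80% in every replicate, not just on average, limit read from the data; inconclusive = at least half of replicates past the limit, but not all; inactive = fewer than half of replicates past the limit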
BB721 growth = retest Vibrio harveyi BB721 growth inhibition. shares compounds with AI-2 QS mod. OD600 absorbance, 9 h. growth inhibition, % at 7.5 µM. hit rate 3% among 750;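 active = every replicate shows growth inhibition above 50%; inconclusive = at least half but not all replicates above 50% inhibition; inactive = under half of replicates above 50% inhibition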
JMH597 AI-2 mod = Vibrio harveyi AI-2 signaling luminescence modulation – JMH597 strain, confirmation; AID 2736; shares compounds with AI-2 QS mod; Vibrio harveyi JMH597 AI-2 quorum sensing luminescence, 9 h; luxN and CqsS knockout, AI-2 only; hit rate 97% among 750; inhibition, % at 7.5 µM;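 active = every replicate shows more than 75% inhibition of signal versus neutral control wells; inconclusive = half to three quarters of replicates exceed 75% inhibition; inactive = fewer than half of replicates exceed 75% inhibition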
ARNT Alpha ctr = interferes with AlphaScreen signal, flagging false ARNT-TACC3 hits; AC50, µM (series often up to 68 µM); hit rate 50% among 1,200; His-ARNT PASB-GST AlphaScreen artifact counter-screen, luminescence; shares compounds with ARNT-TACC3 inh;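 active = every separate test run was called active for a drop in luminescence, with AC50 within twice the top valid dose, actives reach about 71 µM in these data; inconclusive = the separate test runs disagree in their calls; inactive = all runs inactive, including signal change in the wrong direction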
Of the large screens only hits and unclear results are named; the others gave an inactive call (follow-up assays come after a bar, where shown).

CCCCC(=O)N/N=C/c1c(O)n(CCCC)c(=S)[nH]c1=O	ARNT-TACC3 inh 61 (no result: Rce1 inh, CAL PDZ FP-2)
CCN(CC)C(=O)c1ccc(NC(=O)Cn2nc(C)c3ccccc3c2=O)cc1	AI-2 QS mod -88 | JMH597 growth inactive | BB721 const-QS lum 94 | BB721 growth inactive | JMH597 AI-2 mod 96
O=c1[nH]c(=O)n(Cc2ccco2)c(O)c1C=NCc1ccco1	none
COc1cc2c(c(OC)c1OC)-c1ccc(O)c(=O)cc1[C@@H](NC(C)=O)CC2	ARNT-TACC3 inh 69 (no result: AI-2 QS mod, Rce1 inh) | ARNT Alpha ctr inactive
C/C=C1/CN2[C@@H]3C4CO[C@@H]3c3c([nH]c5cc(OC)ccc35)[C@@H]2CC14 (some centres undefined)	none
O=c1[nH]c(=O)n(-c2cccc3ccccc23)c(O)c1C=NCCCn1ccnc1	none
CN(C)[C@@H]1C(=O)C(C(N)=O)=C(O)[C@@]2(O)C(=O)C3=C(O)c4c(O)cccc4[C@@](C)(O)C3[C@H](O)C12 (some centres undefined)	AI-2 QS mod -82, ARNT-TACC3 inh 45 | ARNT Alpha ctr inactive
CCCCn1c(=O)c(C(=O)Nc2ccc(C)cn2)c(O)c2ccccc21	none
CN(C)C1C(=O)C(C(N)=O)=C(O)C2(O)C(=O)C3=C(O)c4c(O)cccc4C(C)(O)C3CC12 (centres undefined)	none
O=C(Cc1cccnc1)N1CCCCN2[C@H](C1)[C@@H](c1ccc(C#CC3CCCC3)cc1)[C@@H]2CO	none (no result: AI-2 QS mod, Rce1 inh, CAL PDZ FP-1, CAL PDZ FP-2)
CCOC(=O)C1(CCCc2ccccc2)CCN(C2CCCC2)CC1	none
O=C(N/N=C/c1c(O)n(Cc2ccco2)c(=O)[nH]c1=O)c1ccccc1O	ARNT-TACC3 inh 65
CC(=O)N1CCN(CCN=Cc2c(O)n(-c3ccc(F)cc3)c(=S)[nH]c2=O)CC1	none (no result: CAL PDZ FP-2)
CCOC(=O)c1cc2c(cn1)[C@H](CCO)NC2	ARNT-TACC3 inh 59 (no result: AI-2 QS mod, Rce1 inh) | ARNT Alpha ctr inactive
O=C(c1cc2cc(Br)ccc2[nH]1)N1CCC2(CC1)OCCO2	AI-2 QS mod inconclusive | JMH597 growth inactive | BB721 const-QS lum 94 | BB721 growth inactive | JMH597 AI-2 mod 96
CCOC(=O)c1cnc(N2CC2)nc1N	none (no result: AI-2 QS mod, Rce1 inh)
CCN(CC)C(=O)c1ccc(NC(=O)c2ccc(-c3nn(C)c(=O)c4ccccc34)cc2)cc1	none
Cc1ccc(O)c(CN2CCN(c3ccccc3)CC2)c1	AI-2 QS mod -79 | JMH597 growth inactive | BB721 const-QS lum 85 | BB721 growth inactive | JMH597 AI-2 mod 91
CC(C)Oc1cccc(C(=O)C2CCCN(Cc3ccon3)C2)c1 (centres undefined)	CAL PDZ FP-2 65
CCCCC(=O)N/N=C/c1c(O)n(Cc2ccco2)c(=O)[nH]c1=O	ARNT-TACC3 inh 72
CCCCC(=O)N/N=C/c1c(O)n(-c2cccc3ccccc23)c(=O)[nH]c1=O	ARNT-TACC3 inh 61
Cc1cccc(NC(=O)C(C)N2CC=C(c3ccccc3)CC2)c1 (centres undefined)	ARNT-TACC3 inh 62 | ARNT Alpha ctr inactive
O=c1[nH]c(O)c(Cc2ccc3c(c2)OCO3)c(=O)[nH]1	ARNT-TACC3 inh 23 | ARNT Alpha ctr inactive
O=C(Cc1ccccc1)N1CCCCN2[C@H](CO)[C@@H](c3ccc(-c4ccccc4)cc3)[C@H]2C1	none (no result: AI-2 QS mod, Rce1 inh, CAL PDZ FP-1, CAL PDZ FP-2)
O=C(c1cccc(Cl)c1)C1CCCN(Cc2ccon2)C1 (centres undefined)	none (no result: ARNT-TACC3 inh)
